Results as given in ChEMBL document CHEMBL4017499, “The Discovery of Novel Antimalarial Aminoxadiazoles as a Promising Nonendoperoxide Scaffold” (J Med Chem, 2017).
Converted amounts (≈) assume the structure as drawn. Values belong to the molecule of their own block, whether it stands above or below them. The source made the active and inactive calls. No cut-off for these calls is given here.

How the values were obtained:
[1] = system: Plasmodium falciparum; assay: Antiplasmodial activity against Plasmodium falciparum 3D7A infected in red blood cells preincubated for 24 hrs followed by [3H]-hypoxanthine addition measured after 24 hrs by scintillation counting; assay type: functional, cell-based
How it was run: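 Whole-cell growth assay on sensitive P. falciparum strain 3D7A by [3H]hypoxanthine incorporation; two or three independent biological replicates per value.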

[2] = system: Liver; assay: Intrinsic clearance in human liver microsomes at 0.5 uM up to 45 mins in presence of NADPH by HPLC-MS/MS analysis; assay type: ADME, microsome; conditions: 0.75 h
[3] = system: Plasmodium falciparum; assay: Ratio of IC50 for chloroquine/pyrimethamine-resistant Plasmodium falciparum V1/S infected in red blood cells to IC50 for wild type Plasmodium falciparum 3D7A infected in red blood cells; assay type: functional
[4] = Ratio of IC50 for chloroquine/pyrimethamine-resistant Plasmodium falciparum Dd2 infected in red blood cells to IC50 for wild type Plasmodium falciparum 3D7A infected in red blood cells; assay type: functional
[5] = system: Plasmodium falciparum; assay: Ratio of IC50 for chloroquine/pyrimethamine/atovaquone-resistant Plasmodium falciparum Tm90C2B infected in red blood cells to IC50 for wild type Plasmodium falciparum 3D7A infected in red blood cells; assay type: functional
[6] = system: Plasmodium falciparum; assay: Antimalarial activity against Plasmodium falciparum 3D7 0087/N9 infected in po dosed SCID mouse assessed as reduction in parasitemia administered 3 days post infection dosed once a day for four consecutive days measured after 7 days; assay type: functional; conditions: 3D7 0087/N9, po
How it was run: (§1)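 SCID mice engrafted with human parasite P. falciparum Pf 3D70087/N9; oral dosing started 3 days after infection, once daily for four consecutive days; parasitemia compared with untreated controls.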

[7] = Solubility of the compound in fasted state stimulated intestinal fluid at pH 6.5 by HPLC analysis; assay type: physicochemical; conditions: fasted state simulated intestinal fluid
How it was run: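 Solubility measured in fasted state simulated intestinal fluid, pH 6.5.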

[8] = Lipophilicity, log D of compound at pH 7.4 by chromatographic method; assay type: physicochemical; conditions: buffer
[9] = Ratio of IC50 for chloroquine-resistant Plasmodium falciparum 2B12 infected in red blood cells to IC50 for wild type Plasmodium falciparum […] infected in red blood cells; assay type: functional
[10] = Chemical stability of compound in SGF media at pH 1.6 after 24 hrs; assay type: physicochemical; conditions: simulated gi fluid, pH 1.6, 24 h
How it was run: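 Stability in simulated gastric fluid at pH 1.6, held at 37 °C for up to 24 h; checked for degradation products.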

[11] = AUC in Swiss CD1 mouse plasma at 500 mg/kg, po; assay type: ADME, organism-based
How it was run: (§2)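 Female Swiss CD-1 mice given oral doses of 300 and 500 mg/kg; in-life observations, body weight evolution, relative organ weight, hematology and clinical chemistry recorded; plasma exposure measured at the highest dose; two independent experiments.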

[12] = system: Mus musculus; assay: Toxicity in Swiss CD1 mouse assessed as effect on in life observation at 300 to 500 mg/kg, po measured up to 24 hrs post dose by Irwin test; assay type: organism-based; conditions: in vivo; how it was run: as §2
[13] = system: Mus musculus; assay: Toxicity in Swiss CD1 mouse assessed as effect on body weight evolution at 300 to 500 mg/kg, po measured up to 24 hrs post dose by Irwin test; assay type: organism-based; conditions: in vivo; how it was run: as §2
[14] = system: Mus musculus; assay: Toxicity in Swiss CD1 mouse assessed as effect on organ weight at 300 to 500 mg/kg, po measured up to 24 hrs post dose by Irwin test; assay type: organism-based; conditions: in vivo; how it was run: as §2
[15] = Ratio of TC50 for human HepG2 to IC50 for antiplasmodial activity against Plasmodium falciparum 3D7A infected in red blood cells
How it was run: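 Denominator is the asexual P. falciparum 3D7A IC50 from a [3H]hypoxanthine incorporation assay, using two or three independent biological replicates. Numerator is the 50% toxicity value in HepG2 cells, expressed as Tox50/Pf 3D7 IC50.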

[16] = system: Mus musculus; assay: Toxicity in Swiss CD1 mouse assessed as passivity at 500 mg/kg, po measured up to 24 hrs post dose by Irwin test; assay type: organism-based; conditions: in vivo
[17] = system: Plasma; assay: Drug metabolism in Swiss CD1 mouse assessed as 2-([3,4'-Bipyridine]-2'-carbonyl)-N-(4-(pyrrolidin-1-ylmethyl)-phenyl)hydrazinecarboxamide in plasma at 300 to 500 mg/kg, po by HPLC analysis; assay type: ADME, organism-based; conditions: in vivo
How it was run: (§3)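 Mice given high oral doses (250/300 and 500 mg/kg); plasma analysed by HPLC for parent compound and breakdown products, expressed as percentage levels.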

[18] = system: Plasma; assay: Drug level in Swiss CD1 mouse plasma treated with 5-([3,4'-Bipyridin]-2'-yl)-N-(4-(pyrrolidin-1-ylmethyl)phenyl)-1,3,4-oxadiazol-2-amine at 500 mg/kg, po by HPLC analysis; assay type: ADME, organism-based; conditions: in vivo; how it was run: as §3
[19] = Ratio of IC50 for Plasmodium falciparum HB3 infected in red blood cells to IC50 for wild type Plasmodium falciparum 3D7A infected in red blood cells; assay type: functional
[20] = system: Plasmodium falciparum; assay: Ratio of IC50 for pyrimethamine-resistant Plasmodium falciparum TC08 infected in red blood cells to IC50 for wild type Plasmodium falciparum 3D7A infected in red blood cells; assay type: functional
[21] = system: Plasmodium falciparum; assay: Ratio of IC50 for chloroquine-resistant Plasmodium falciparum T9/94 infected in red blood cells to IC50 for wild type Plasmodium falciparum 3D7A infected in red blood cells; assay type: functional
[22] = system: Plasmodium falciparum; assay: Ratio of IC50 for chloroquine/atovaquone/cycloguanil-resistant Plasmodium falciparum FCR3 infected in red blood cells to IC50 for wild type Plasmodium falciparum 3D7A infected in red blood cells; assay type: functional
[23] = system: Plasmodium falciparum; assay: Ratio of IC50 for chloroquine/pyrimethamine-resistant Plasmodium falciparum Tm90C2A infected in red blood cells to IC50 for wild type Plasmodium falciparum 3D7A infected in red blood cells; assay type: functional
[24] = Volume of distribution at steady state in CD1 mouse at 1 mg/kg, iv measured up to 24 hrs post dose by LC-MS/MS analysis; assay type: ADME, organism-based; conditions: in vivo, read-out: Vdss
How it was run: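 Pharmacokinetics in mouse after a single intravenous dose of 1 mg/kg.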

[25] = Oral bioavailability in CD1 mouse at 10 mg/kg measured up to 24 hrs post dose by LC-MS/MS analysis; assay type: ADME, organism-based; conditions: in vivo
How it was run: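 Oral bioavailability in mouse after a single oral dose of 10 mg/kg.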

[26] = system: Plasmodium falciparum; assay: Antimalarial activity against Plasmodium falciparum 3D7 0087/N9 infected in SCID mouse assessed as reduction in parasitemia at 120 mg/kg, po administered 3 days post infection dosed once a day for four consecutive days relative to control; assay type: functional; parameters: scale not given: the % may be the effect or the level left; how it was run: as §1
[27] = system: HepG2; assay: Cytotoxicity against human HepG2 cells at 25 uM; assay type: cell-based; conditions: hepg2, 25 µM
How it was run: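 HepG2 cells exposed to compound at 25 μM to assess mammalian cytotoxicity.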

[28] = system: Plasmodium falciparum; assay: Antimalarial activity against Plasmodium falciparum 3D7 0087/N9 infected in SCID mouse assessed as reduction in parasitemia at 67 mg/kg, po administered 3 days post infection dosed once a day for four consecutive days measured 7 days post dose; assay type: functional, organism-based; how it was run: as §1
[29] = system: Plasma; assay: Drug level in Swiss CD1 mouse plasma treated with 5-(3-(Pyridin-3-yl)-5-(trifluoromethyl)phenyl)-N-(4-(pyrrolidin-1-ylmethyl)phenyl)-1,3,4-oxadiazol-2-amine at 500 mg/kg, po by HPLC analysis; assay type: ADME, organism-based; conditions: in vivo; how it was run: as §3

Structure (SMILES): CN1Cc2ccc(Nc3nnc(-c4cccc(-c5cccnc5)c4)o3)cc2C1
IC50 [1]: 70 nM
intrinsic clearance [2]: 5.1 mL/min/g

Structure (SMILES): c1cncc(-c2ccnc(-c3nnc(Nc4ccc(CN5CCCC5)cc4)o3)c2)c1
Ratio IC50 [3]: 1
IC50 [1]: 20 nM
Ratio IC50 [4]: 1
Ratio IC50 [5]: 1
ED90 [6]: 12.4 mg/kg
solubility [7]: > 1000 µg/mL
chromatographic logD [8]: 1.3
Ratio IC50 [9]: 1
Stability [10]: Stable
AUC [11]: 68900 ng·h/mL
Activity [12]: Non-Toxic
Activity [13]: Non-Toxic
Activity [14]: Non-Toxic
Ratio [15]: >1000
Activity [16]: Toxic
Drug metabolism [17]: Metabolite_Detected

Structure (SMILES): O=C(NNC(=O)c1cc(-c2cccnc2)ccn1)Nc1ccc(CN2CCCC2)cc1
Drug metabolism [18]: Metabolite_Detected

Structure (SMILES): CN1CCOc2ccc(Nc3nnc(-c4cccc(-c5cccnc5)c4)o3)cc2C1
Ratio IC50 [3]: 1
IC50 [1]: 70 nM
Ratio IC50 [19]: 1
Ratio IC50 [4]: 1
Ratio IC50 [20]: 1
Ratio IC50 [21]: 1
Ratio IC50 [5]: 1
Ratio IC50 [22]: 1
Ratio IC50 [23]: 1
Vd [24]: 2.6 L/kg
bioavailability [25]: 26.6%
Activity [26]: 81%
intrinsic clearance [2]: 13.7 mL/min/g
ED90 [6]: > 120 mg/kg
Ratio [15]: >100
Activity [27]: Non-Toxic

Structure (SMILES): CN1CCc2ccc(Nc3nnc(-c4cccc(-c5cccnc5)n4)o3)cc2C1
IC50 [1]: 1900 nM

Structure (SMILES): CN1CCc2ccc(Nc3nnc(-c4ccc(F)c(-c5cccnc5)c4)o3)cc2C1
IC50 [1]: 480 nM
intrinsic clearance [2]: 2.2 mL/min/g

Structure (SMILES): FC(F)(F)c1cccc(Nc2nnc(-c3cccc(-c4cccnc4)c3)o2)c1
IC50 [1]: 690 nM
intrinsic clearance [2]: 3.3 mL/min/g

Structure (SMILES): Clc1cccc(Nc2nnc(-c3cccc(-c4cccnc4)c3)o2)c1
IC50 [1]: 5530 nM
intrinsic clearance [2]: 3.7 mL/min/g

Structure (SMILES): CN1CCc2ccc(Nc3nnc(-c4cccc(-c5cccnc5)c4)o3)nc2C1
IC50 [1]: 130 nM

Structure (SMILES): O=C(O)c1cc(-c2cccnc2)cc(C(F)(F)F)c1
Drug metabolism [29]: Metabolite_Detected

The next lines start with results.

IC50 [1]: 50 nM
intrinsic clearance [2]: 2.9 mL/min/g
Structure (SMILES): CN1CCc2ccc(Nc3nnc(-c4cc(-c5cccnc5)ccc4F)o3)cc2C1

IC50 [1]: 50 nM
intrinsic clearance [2]: < 0.5 mL/min/g
Structure (SMILES): CN1CCc2ccc(Nc3nnc(-c4cc(F)cc(-c5cccnc5)c4)o3)cc2C1

IC50 [1]: 30 nM
solubility [7]: 68 µg/mL (≈ 150 µM)
Structure (SMILES): CN1CCc2ncc(Nc3nnc(-c4cc(-c5cccnc5)cc(C(F)(F)F)c4)o3)cc2C1
Activity [28]: inactive

IC50 [1]: 30 nM
Structure (SMILES): CN(C)Cc1ccc(Nc2nnc(-c3cccc(-c4cccnc4)c3)o2)cc1
